The values that follow come from ChEMBL document CHEMBL1128568, “Design and structure-activity relationships of C-terminal cyclic neurotensin fragment analogues” (J Med Chem, 1995).

Non-standard residues stand in square brackets, D forms with d. Residues, ends and D or L forms follow the SMILES beside them. NMeR = CN[C@@H](CCCNC(=N)N)C(=O)O; Tle = CC(C)(C)[C@H](N)C(=O)O

The experiment is described as follows: Binding affinity against neurotensin receptor. An outline of the steps:
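Neonatal (10-day postnatal) mouse brain membranes, cerebellum removed, washed by repeated 100000g spins in 5 mM Tris pH 7.5, resuspended 1 g wet weight/mL in 50 mM Tris pH 7.4 with BSA, bacitracin, EDTA, phenanthroline, PMSF. Competition against [3H]NT (0.20 nM final) or [125I-Tyr3]NT (0.21 nM final), 30 min at 25 °C. Separation by filtration on PEI-soaked GF/B filters. Nonspecific binding with 1 μM NT.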
As a reminder, the Ki is the equilibrium dissociation constant of an inhibitor or competing ligand from its target. `CC(C)C[C@H](NC(=O)[C@@H](N)CCC(=O)O)C(=O)N[C@@H](Cc1ccc(O)cc1)C(=O)N[C@@H](CCC(=O)O)C(=O)N[C@@H](CC(N)=O)C(=O)N[C@@H](CCCCN)C(=O)N1CCC[C@H]1C(=O)N(C)[C@@H](CCCN=C(N)N)C(=O)N1C(=O)[C@H](CC(C)C)NC(=O)[C@@H](CCC(=O)O)NC(=O)[C@H](Cc2c[nH]c3ccccc23)NC(=O)[C@@H]2CCCN2C(=O)[C@@H]1CCCCN`: the affinity, expressed as Ki, was 1600 nM.
`CC(C)C[C@H](NC(=O)[C@@H](N)CCC(=O)O)C(=O)N[C@@H](Cc1ccc(O)cc1)C(=O)N[C@@H](CCC(=O)O)C(=O)N[C@@H](CC(N)=O)C(=O)N[C@@H](CCCCN)C(=O)N1CCC[C@H]1C(=O)N(C)[C@@H](CCCN=C(N)N)C(=O)N1C(=O)[C@H](CC(C)C)NC(=O)[C@H](CCC(=O)O)NC(=O)[C@H](Cc2c[nH]c3ccccc23)NC(=O)[C@@H]2CCCN2C(=O)[C@@H]1CCCCN`: the inhibition constant (Ki) was 770 nM.
As for `CC(C)C[C@H](NC(=O)[C@H]1NC(=O)[C@H](Cc2c[nH]c3ccccc23)NC(=O)[C@H]2CCCN2C(=O)[C@H](NC(=O)[C@H](CCCN=C(N)N)N(C)C(=O)[C@@H]2CCCN2C(=O)[C@H](CCCCN)NC(=O)[C@H](CC(N)=O)NC(=O)[C@H](CCC(=O)O)NC(=O)[C@H](Cc2ccc(O)cc2)NC(=O)[C@H](CC(C)C)NC(=O)[C@@H](N)CCC(=O)O)C(C)(C)SSC1(C)C)C(=O)O`, the figure is 4400 nM.
`CC(C)C[C@H](NC(=O)[C@@H]1CSSC[C@@H](NC(=O)[C@H](CCCN=C(N)N)N(C)C(=O)[C@@H]2CCCN2C(=O)[C@H](CCCCN)NC(=O)[C@H](CC(N)=O)NC(=O)[C@H](CCC(=O)O)NC(=O)[C@H](Cc2ccc(O)cc2)NC(=O)[C@H](CC(C)C)NC(=O)[C@@H](N)CCC(=O)O)C(=O)N2CCC[C@@H]2C(=O)N[C@@H](Cc2c[nH]c3ccccc23)C(=O)N1)C(=O)O` gave a Ki of 810 nM.
Under `CC(C)C[C@H](NC(=O)[C@H]1NC(=O)[C@H](Cc2c[nH]c3ccccc23)NC(=O)[C@H]2CCCN2C(=O)[C@H](NC(=O)[C@H](CCCN=C(N)N)N(C)C(=O)[C@@H]2CCCN2C(=O)[C@H](CCCCN)NC(=O)[C@H](CC(N)=O)NC(=O)[C@H](CCC(=O)O)NC(=O)[C@H](Cc2ccc(O)cc2)NC(=O)[C@H](CC(C)C)NC(=O)[C@@H](N)CCC(=O)O)CSSC1(C)C)C(=O)O` stands 83 nM; under `CC(C)CC(NC(=O)CC[C@@H]1NC(=O)[C@H](Cc2c[nH]c3ccccc23)NC(=O)[C@@H]2CCCN2C(=O)[C@H](CCCCN)NC(=O)[C@H](CCCN=C(N)N)N(C)C(=O)CN(C(=O)[C@@H]2CCCN2C(=O)[C@H](CCCCN)NC(=O)[C@H](CC(N)=O)NC(=O)[C@H](CCC(=O)O)NC(=O)[C@H](Cc2ccc(O)cc2)NC(=O)[C@H](CC(C)C)NC(=O)[C@@H](N)CCC(=O)O)C1=O)C(=O)O` (some centres undefined), 28 nM.
As for `CC(C)C[C@H](NC(=O)CC[C@@H]1NC(=O)[C@H](Cc2c[nH]c3ccccc23)NC(=O)[C@@H]2CCCN2C(=O)[C@H](CCCCN)NC(=O)[C@@H](CCCN=C(N)N)N(C(=O)[C@@H]2CCCN2C(=O)[C@H](CCCCN)NC(=O)[C@H](CC(N)=O)NC(=O)[C@H](CCC(=O)O)NC(=O)[C@H](Cc2ccc(O)cc2)NC(=O)[C@H](CC(C)C)NC(=O)[C@@H](N)CCC(=O)O)C1=O)C(=O)O`, the figure is 16 nM; as for `CC(C)C[C@H](NC(=O)[C@@H](N)CCC(=O)O)C(=O)N[C@@H](Cc1ccc(O)cc1)C(=O)N[C@@H](CCC(=O)O)C(=O)N[C@@H](CC(N)=O)C(=O)N[C@@H](CCCCN)C(=O)N1CCC[C@H]1C(=O)N1C(=O)[C@H](CC(C)C)NC(=O)[C@H](C(C)(C)C)NC(=O)[C@H](Cc2ccc(O)cc2)NC(=O)[C@@H]2CCCN2C(=O)[C@H](CCCCN)NC(=O)[C@H]1CCCN=C(N)N`, 440 nM.
For `CC(C)C[C@H](NC(=O)[C@@H](N)CCC(=O)O)C(=O)N[C@@H](Cc1ccc(O)cc1)C(=O)N[C@@H](CCC(=O)O)C(=O)N[C@@H](CC(N)=O)C(=O)N[C@@H](CCCCN)C(=O)N1CCC[C@H]1C(=O)N1C(=O)[C@H](CCC(=O)O)NC(=O)[C@H](Cc2c[nH]c3ccccc23)NC(=O)[C@@H]2CCCN2C(=O)[C@H](CCCCN)NC(=O)[C@H]1CCCN=C(N)N`, the inhibition constant (Ki) was > 10000 nM.
Under `CC(C)C[C@H](NC(=O)[C@@H](N)CCC(=O)O)C(=O)N[C@@H](Cc1ccc(O)cc1)C(=O)N[C@@H](CCC(=O)O)C(=O)N[C@@H](CC(N)=O)C(=O)N[C@@H](CCCCN)C(=O)N1CCC[C@H]1C(=O)N1C(=O)[C@H](CC(C)C)NC(=O)[C@H](C(C)(C)C)NC(=O)[C@H](Cc2c[nH]c3ccccc23)NC(=O)[C@@H]2CCCN2C(=O)[C@H](CCCCN)NC(=O)[C@@H]1CCCN=C(N)N` stands 410 nM; under `CC(C)C[C@H](NC(=O)CC[C@@H]1NC(=O)[C@H](Cc2c[nH]c3ccccc23)NC(=O)[C@@H]2CCCN2C(=O)[C@H](C)NC(=O)[C@@H](CCCN=C(N)N)N(C(=O)[C@@H]2CCCN2C(=O)[C@H](CCCCN)NC(=O)[C@H](CC(N)=O)NC(=O)[C@H](CCC(=O)O)NC(=O)[C@H](Cc2ccc(O)cc2)NC(=O)[C@H](CC(C)C)NC(=O)[C@@H](N)CCC(=O)O)C1=O)C(=O)O`, > 10000 nM.
As for `CC(C)C[C@H](NC(=O)C[C@@H]1NC(=O)[C@H](Cc2c[nH]c3ccccc23)NC(=O)[C@@H]2CCCN2C(=O)[C@H](CCCCN)NC(=O)[C@@H](CCCN=C(N)N)N(C(=O)[C@@H]2CCCN2C(=O)[C@H](CCCCN)NC(=O)[C@H](CC(N)=O)NC(=O)[C@H](CCC(=O)O)NC(=O)[C@H](Cc2ccc(O)cc2)NC(=O)[C@H](CC(C)C)NC(=O)[C@@H](N)CCC(=O)O)C1=O)C(=O)O`, the inhibition constant (Ki) was 910 nM.
`CC(C)C[C@H](NC(=O)[C@@H](N)CCC(=O)O)C(=O)N[C@@H](Cc1ccc(O)cc1)C(=O)N[C@@H](CCC(=O)O)C(=O)N[C@@H](CC(N)=O)C(=O)N[C@@H](CCCCN)C(=O)N1CCC[C@H]1C(=O)N1C(=O)[C@H](CCC(=O)NCC(=O)O)NC(=O)[C@H](Cc2c[nH]c3ccccc23)NC(=O)[C@@H]2CCCN2C(=O)[C@H](CCCCN)NC(=O)[C@H]1CCCN=C(N)N`: the affinity, expressed as Ki, was 250 nM.
As to `CC(C)C[C@H](NC(=O)CCC[C@@H]1NC(=O)[C@H](Cc2c[nH]c3ccccc23)NC(=O)[C@@H]2CCCN2C(=O)[C@H](CCCCN)NC(=O)[C@H](CCCN=C(N)N)N(C(=O)[C@@H]2CCCN2C(=O)[C@H](CCCCN)NC(=O)[C@H](CC(N)=O)NC(=O)[C@H](CCC(=O)O)NC(=O)[C@H](Cc2ccc(O)cc2)NC(=O)[C@H](CC(C)C)NC(=O)[C@@H](N)CCC(=O)O)C1=O)C(=O)O`, the Ki was determined as 830 nM.
Under `CC(C)C[C@H](NC(=O)[C@@H](N)CCC(=O)O)C(=O)N[C@@H](Cc1ccc(O)cc1)C(=O)N[C@@H](CCC(=O)O)C(=O)N[C@@H](CC(N)=O)C(=O)N[C@@H](CCCCN)C(=O)N1CCC[C@H]1C(=O)N(C)[C@@H](CCCN=C(N)N)C(=O)N1C(=O)[C@H](CC(C)C)NC(=O)[C@@H](CCC(=O)O)NC(=O)[C@H](Cc2c[nH]c3ccccc23)NC(=O)[C@@H]2CCCN2C(=O)[C@H]1CCCCN` stands 2500 nM; under `CC(=O)N(C(=O)[C@@H]1CCCN1C(=O)[C@H](CCCCN)NC(=O)[C@H](CC(N)=O)NC(=O)[C@H](CCC(=O)O)NC(=O)[C@H](Cc1ccc(O)cc1)NC(=O)[C@H](CC(C)C)NC(=O)[C@@H](N)CCC(=O)O)[C@@H](CCCN=C(N)N)C(=O)N[C@@H](CCCCN)C(=O)N1CCC[C@H]1C(=O)N[C@@H](Cc1c[nH]c2ccccc12)C(=O)N[C@@H](CCC(N)=O)C(=O)N[C@@H](CC(C)C)C(=O)O`, 260 nM; under `CC(C)C[C@H](NC(=O)[C@H](CCC(=O)O)NC(=O)[C@H](Cc1c[nH]c2ccccc12)NC(=O)[C@@H]1CCCN1C(=O)[C@H](CCCCN)NC(=O)[C@H](CCCN=C(N)N)N(C)C(=O)[C@@H]1CCCN1C(=O)[C@H](CCCCN)NC(=O)[C@H](CC(N)=O)NC(=O)[C@H](CCC(=O)O)NC(=O)[C@H](Cc1ccc(O)cc1)NC(=O)[C@H](CC(C)C)NC(=O)[C@@H](N)CCC(=O)O)C(=O)O` (H-ELYENKP[NMeR]KPWEL-OH), > 10000 nM.
As to `CC(C)C[C@H](NC(=O)[C@@H](NC(=O)[C@H](Cc1c[nH]c2ccccc12)NC(=O)[C@@H]1CCCN1C(=O)[C@H](CCCCN)NC(=O)[C@H](CCCN=C(N)N)N(C)C(=O)[C@@H]1CCCN1C(=O)[C@H](CCCCN)NC(=O)[C@H](CC(N)=O)NC(=O)[C@H](CCC(=O)O)NC(=O)[C@H](Cc1ccc(O)cc1)NC(=O)[C@H](CC(C)C)NC(=O)[C@@H](N)CCC(=O)O)C(C)(C)C)C(=O)O` (H-ELYENKP[NMeR]KPW[Tle]L-OH), affinity was put at a Ki of 0.67 nM.
As to `CC(C)CC(NC(=O)CC[C@H]1NC(=O)[C@H](Cc2c[nH]c3ccccc23)NC(=O)[C@@H]2CCCN2C(=O)[C@H](CCCCN)NC(=O)[C@@H](CCCN=C(N)N)N(C(=O)[C@@H]2CCCN2C(=O)[C@H](CCCCN)NC(=O)[C@H](CC(N)=O)NC(=O)C(CCC(=O)O)NC(=O)[C@H](Cc2ccc(O)cc2)NC(=O)[C@H](CC(C)C)NC(=O)C(N)CCC(=O)O)C1=O)C(=O)O` (stereo in doubt), the inhibitory constant (Ki) was > 10000 nM.
